How the values were obtained:
[1] = Cytotoxicity against human HCT116 cells after 5 days by sulforhodamine B assay; format: functional, HCT-116
Procedure, shortened: (§1)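 Cancer lines were seeded at 800–6000 cells per well according to growth rate, 24 h before compound overlay. After culture, cells were fixed in situ and stained with sulforhodamine B. GI50 values were derived by curve fitting.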

[2] = molecular target: Aurora kinase B/Inner centromere protein (Homo sapiens, UniProt Q96GD4); assay: Inhibition of AURKB/INCENP (unknown origin) preincubated for 15 mins prior to ATP addition by FRET-based homogenous assay; format: protein-complex assay
Procedure, shortened: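 The enzyme was AURKB/INCENP in a FRET-based homogeneous assay run to kit specifications, with ATP at 128 μM. […] Each IC50 came from a single determination, reported with its standard fitting error.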

[3] = AUC in athymic CD1 nude mouse at 10 mg/kg, po by LC-MS/MS analysis; format: ADME, organism-based; set-up: dose 10 mg/kg, route oral; settings: plasma
[4] = Cmax in athymic CD1 nude mouse at 10 mg/kg, po by LC-MS/MS analysis; format: ADME, organism-based; set-up: dose 10 mg/kg, route oral; settings: athymic CD1 nude, in vivo
[5] = molecular target: T1, Dual specificity protein kinase TTK (Homo sapiens, UniProt P33981); assay: Inhibition of amino terminal GST-fused full length human TTK using His6-SUMO-TTK-N as substrate preincubated for 15 mins prior to ATP addition by indirect ELISA detection system
T1 sequence (P33981 whole entry): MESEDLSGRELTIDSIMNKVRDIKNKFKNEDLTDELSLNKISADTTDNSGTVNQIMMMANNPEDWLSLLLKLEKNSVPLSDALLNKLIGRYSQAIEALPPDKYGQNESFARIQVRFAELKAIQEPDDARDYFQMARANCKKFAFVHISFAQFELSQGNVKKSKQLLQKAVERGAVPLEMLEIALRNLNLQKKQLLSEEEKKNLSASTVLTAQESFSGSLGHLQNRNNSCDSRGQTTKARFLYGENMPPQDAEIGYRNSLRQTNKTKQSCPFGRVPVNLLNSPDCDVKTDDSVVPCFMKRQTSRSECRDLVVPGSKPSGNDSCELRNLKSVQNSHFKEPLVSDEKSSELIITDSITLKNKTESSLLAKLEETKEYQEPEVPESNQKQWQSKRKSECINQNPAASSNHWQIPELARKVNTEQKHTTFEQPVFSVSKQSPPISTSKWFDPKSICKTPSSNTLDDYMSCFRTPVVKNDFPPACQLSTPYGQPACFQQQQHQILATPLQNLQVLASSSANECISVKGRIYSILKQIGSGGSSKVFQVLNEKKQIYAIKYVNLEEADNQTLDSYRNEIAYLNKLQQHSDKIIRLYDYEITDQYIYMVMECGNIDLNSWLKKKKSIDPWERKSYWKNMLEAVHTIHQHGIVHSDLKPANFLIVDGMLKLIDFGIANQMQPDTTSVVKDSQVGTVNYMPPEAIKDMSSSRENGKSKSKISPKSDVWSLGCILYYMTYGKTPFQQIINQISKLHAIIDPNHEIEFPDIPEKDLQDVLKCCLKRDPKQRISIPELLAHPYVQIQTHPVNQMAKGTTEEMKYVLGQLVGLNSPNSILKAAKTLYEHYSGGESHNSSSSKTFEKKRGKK

MDA-MB-468 = assay: Cytotoxicity against human MDA-MB-468 cells after 5 days by sulforhodamine B assay; format: functional; procedure, shortened: as §1
[6] = (§2) Half life in rat liver microsomes at 1 uM by LC-MS analysis; format: ADME; settings: liver microsomes
[7] = Half life in mouse liver microsomes at 1 uM by LC-MS analysis; format: ADME; settings: liver microsomes
Aurora kinase A = molecular target: T2, Aurora kinase A (Homo sapiens, UniProt O14965); assay: Inhibition of recombinant AURKA (unknown origin) preincubated for 15 mins prior to ATP addition by FRET-based homogenous assay
T2 sequence (O14965 whole entry): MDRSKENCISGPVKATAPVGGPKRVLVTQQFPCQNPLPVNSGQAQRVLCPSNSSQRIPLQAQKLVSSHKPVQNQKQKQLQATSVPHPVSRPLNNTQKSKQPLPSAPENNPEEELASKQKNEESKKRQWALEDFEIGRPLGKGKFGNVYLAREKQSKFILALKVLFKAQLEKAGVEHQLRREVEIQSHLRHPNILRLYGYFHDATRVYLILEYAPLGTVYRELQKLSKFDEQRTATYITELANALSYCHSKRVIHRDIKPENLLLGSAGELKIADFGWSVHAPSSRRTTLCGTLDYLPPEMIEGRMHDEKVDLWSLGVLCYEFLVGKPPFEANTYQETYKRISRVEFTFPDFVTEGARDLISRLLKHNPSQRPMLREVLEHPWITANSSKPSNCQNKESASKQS

[8] = molecular target: Vascular endothelial growth factor receptor 2 (Homo sapiens, UniProt P35968); assay: Inhibition of recombinant KDR (unknown origin) preincubated for 15 mins prior to ATP addition by FRET-based homogenous assay
[9] = AUCinfinity in Sprague-Dawley rat at 5 mg/kg, po by LC-MS/MS analysis; format: ADME, organism-based; set-up: time infinity, dose 5 mg/kg, route oral; settings: plasma
[10] = Oral bioavailability in Sprague-Dawley rat at 5 mg/kg by LC-MS/MS analysis; format: ADME, organism-based; settings: in vivo
[11] = Cytotoxicity against human OVCAR3 cells after 5 days by sulforhodamine B assay; format: functional, OVCAR-3
Cytochrome P450 3A4 = Cytochrome P450 3A4 (Homo sapiens, UniProt P08684); assay: Inhibition of human CYP3A4 using BFC as substrate preincubated for 10 mins followed by enzyme/substrate addition measured after 30 mins by fluorescence assay; format: ADME
[12] = Clearance in Sprague-Dawley rat at 1 mg/kg, iv by LC-MS/MS analysis; format: ADME, organism-based; set-up: dose 1 mg/kg, route intravenous; settings: in vivo
[13] = AUCinfinity in Sprague-Dawley rat at 1 mg/kg, iv by LC-MS/MS analysis; format: ADME, organism-based; set-up: time infinity, dose 1 mg/kg, route intravenous; settings: plasma
[14] = Half life in Sprague-Dawley rat at 1 mg/kg, iv by LC-MS/MS analysis; format: ADME, organism-based; set-up: dose 1 mg/kg, route intravenous; settings: in vivo
[15] = AUCinfinity in athymic CD1 nude mouse at 10 mg/kg, po by LC-MS/MS analysis; format: ADME, organism-based, Plasma; set-up: time infinity, dose 10 mg/kg, route oral; settings: athymic CD1 nude, plasma
Homo sapiens = species on record: Homo sapiens; assay: Selectivity ratio of IC50 for AURKB/INCENP (unknown origin) to IC50 for amino terminal GST-fused full length human TTK
Liver microsome = assay: as §2; format: ADME; settings: microsomes, 1 µM
[16] = Homo sapiens, MDA-MB-468, 120 h

Sequence of Aurora kinase B/Inner centromere protein (Q96GD4 whole entry): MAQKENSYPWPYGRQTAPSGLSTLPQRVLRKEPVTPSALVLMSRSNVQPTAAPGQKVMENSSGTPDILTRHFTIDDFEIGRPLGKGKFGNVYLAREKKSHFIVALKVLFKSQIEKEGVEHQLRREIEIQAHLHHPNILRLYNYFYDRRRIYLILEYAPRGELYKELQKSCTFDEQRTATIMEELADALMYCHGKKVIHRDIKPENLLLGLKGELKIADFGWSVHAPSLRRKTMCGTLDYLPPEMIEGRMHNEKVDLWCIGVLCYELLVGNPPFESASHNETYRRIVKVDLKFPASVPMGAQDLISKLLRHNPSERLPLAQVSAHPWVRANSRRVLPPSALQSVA
Sequence of Aurora kinase B/Inner centromere protein (Q9NQS7 whole entry, further chain): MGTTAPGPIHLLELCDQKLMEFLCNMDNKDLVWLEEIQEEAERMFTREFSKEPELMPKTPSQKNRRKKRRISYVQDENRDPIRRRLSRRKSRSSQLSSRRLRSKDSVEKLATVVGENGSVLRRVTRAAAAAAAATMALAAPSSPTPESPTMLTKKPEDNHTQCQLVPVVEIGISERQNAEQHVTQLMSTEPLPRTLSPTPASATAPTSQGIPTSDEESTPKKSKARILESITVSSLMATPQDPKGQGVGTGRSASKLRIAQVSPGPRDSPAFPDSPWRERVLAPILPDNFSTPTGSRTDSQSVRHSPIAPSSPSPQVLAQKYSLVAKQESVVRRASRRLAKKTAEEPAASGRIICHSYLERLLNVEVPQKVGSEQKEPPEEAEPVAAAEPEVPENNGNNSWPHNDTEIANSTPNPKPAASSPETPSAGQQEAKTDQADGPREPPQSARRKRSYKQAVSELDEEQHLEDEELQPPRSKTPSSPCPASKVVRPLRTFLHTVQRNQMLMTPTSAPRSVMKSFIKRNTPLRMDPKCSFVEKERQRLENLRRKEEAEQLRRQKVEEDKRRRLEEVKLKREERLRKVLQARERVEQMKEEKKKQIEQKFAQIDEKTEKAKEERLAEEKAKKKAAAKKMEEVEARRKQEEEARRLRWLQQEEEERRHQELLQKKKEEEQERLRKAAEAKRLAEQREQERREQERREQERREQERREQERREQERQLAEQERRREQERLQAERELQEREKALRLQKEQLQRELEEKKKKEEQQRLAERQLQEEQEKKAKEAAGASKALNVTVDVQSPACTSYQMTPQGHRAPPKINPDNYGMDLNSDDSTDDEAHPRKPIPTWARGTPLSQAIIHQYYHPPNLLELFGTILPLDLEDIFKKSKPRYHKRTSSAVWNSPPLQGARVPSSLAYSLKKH
Sequence of Cytochrome P450 3A4 (P08684 whole entry): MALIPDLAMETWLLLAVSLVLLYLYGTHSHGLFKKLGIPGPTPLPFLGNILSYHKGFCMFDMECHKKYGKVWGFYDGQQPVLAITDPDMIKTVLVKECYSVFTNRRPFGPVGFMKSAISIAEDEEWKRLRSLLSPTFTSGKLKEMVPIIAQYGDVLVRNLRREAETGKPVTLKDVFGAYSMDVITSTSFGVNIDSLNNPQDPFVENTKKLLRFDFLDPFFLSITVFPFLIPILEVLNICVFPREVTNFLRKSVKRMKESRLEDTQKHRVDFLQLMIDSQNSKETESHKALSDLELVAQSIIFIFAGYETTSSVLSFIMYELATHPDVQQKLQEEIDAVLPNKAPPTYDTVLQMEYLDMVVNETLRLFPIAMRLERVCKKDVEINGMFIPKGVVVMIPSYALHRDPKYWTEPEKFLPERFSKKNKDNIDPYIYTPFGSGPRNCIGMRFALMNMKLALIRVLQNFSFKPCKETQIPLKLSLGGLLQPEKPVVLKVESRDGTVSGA
Sequence of Vascular endothelial growth factor receptor 2 (P35968 whole entry): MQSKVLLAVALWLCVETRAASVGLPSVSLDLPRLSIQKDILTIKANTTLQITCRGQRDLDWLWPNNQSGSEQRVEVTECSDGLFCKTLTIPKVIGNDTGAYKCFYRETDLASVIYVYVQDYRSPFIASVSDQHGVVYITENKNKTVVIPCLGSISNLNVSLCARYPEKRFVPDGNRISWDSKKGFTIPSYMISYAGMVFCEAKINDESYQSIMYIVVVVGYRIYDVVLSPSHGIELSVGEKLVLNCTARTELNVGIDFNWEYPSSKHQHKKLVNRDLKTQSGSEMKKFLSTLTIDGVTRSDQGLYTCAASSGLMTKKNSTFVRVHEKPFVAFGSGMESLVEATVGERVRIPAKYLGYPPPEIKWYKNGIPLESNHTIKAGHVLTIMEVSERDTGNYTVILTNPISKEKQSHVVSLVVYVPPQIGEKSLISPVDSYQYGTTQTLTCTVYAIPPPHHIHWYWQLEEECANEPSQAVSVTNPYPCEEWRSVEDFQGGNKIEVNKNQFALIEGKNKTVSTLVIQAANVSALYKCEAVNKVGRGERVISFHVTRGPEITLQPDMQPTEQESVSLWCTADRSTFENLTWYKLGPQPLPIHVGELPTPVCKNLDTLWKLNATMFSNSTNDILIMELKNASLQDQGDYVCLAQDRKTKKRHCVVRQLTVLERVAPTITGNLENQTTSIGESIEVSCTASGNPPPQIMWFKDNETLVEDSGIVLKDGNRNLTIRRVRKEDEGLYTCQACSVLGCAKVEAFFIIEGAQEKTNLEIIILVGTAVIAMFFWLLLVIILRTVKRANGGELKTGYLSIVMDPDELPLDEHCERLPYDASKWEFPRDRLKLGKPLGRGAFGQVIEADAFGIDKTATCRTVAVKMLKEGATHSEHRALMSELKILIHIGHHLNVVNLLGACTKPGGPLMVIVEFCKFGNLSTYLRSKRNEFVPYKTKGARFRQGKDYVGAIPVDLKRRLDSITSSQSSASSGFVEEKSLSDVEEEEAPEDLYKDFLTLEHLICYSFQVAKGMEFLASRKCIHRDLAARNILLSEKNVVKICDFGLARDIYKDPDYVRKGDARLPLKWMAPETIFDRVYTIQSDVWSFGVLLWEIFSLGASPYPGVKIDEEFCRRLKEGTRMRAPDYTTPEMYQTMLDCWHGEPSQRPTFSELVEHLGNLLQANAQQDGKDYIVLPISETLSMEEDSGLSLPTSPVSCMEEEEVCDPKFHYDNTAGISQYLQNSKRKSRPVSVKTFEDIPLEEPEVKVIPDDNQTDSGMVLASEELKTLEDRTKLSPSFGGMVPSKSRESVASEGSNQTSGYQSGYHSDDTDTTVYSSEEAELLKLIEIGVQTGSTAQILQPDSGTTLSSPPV

Compound | GI50 ([1]; Homo sapiens, HCT-116, 120 h) | IC50 [2] | AUC [3] | Cmax [4] | IC50 [5] | GI50 (MDA-MB-468; [16]) | half-life at 1 µM [6] | half-life at 1 µM [7] | bioavailability [10] | IC50 (Cytochrome P450 3A4) | further results
CN1CCN(c2ccc(-c3n[nH]c4ccc(C(=O)NCC5(N6CCOCC6)CCCCC5)cc34)cc2)CC1 | 12 nM | 440 nM | 480 ng·h/mL | 160 ng/mL | 7.6 nM | 180 nM | – | – | – | – | –
O=C(CC1(N2CCOCC2)CCCCC1)Nc1ccc2[nH]nc(-c3ccc(N4CCOCC4)cc3)c2c1 | 94 nM | – | – | – | 12 nM | 440 nM | 10 min | 5.8 min | – | – | IC50 (Aurora kinase A): 2100 nM; IC50 [8]: 1200 nM
O=C(NCC1(N2CCOCC2)CCCCC1)c1ccc2[nH]nc(-c3ccc(N4CCOCC4)cc3)c2c1 | 39 nM | 750 nM | – | – | 7.7 nM | 190 nM | 1.5 min | 1.7 min | – | – | IC50 (Aurora kinase A): 2300 nM; IC50 [8]: 3800 nM
O=C(N[C@@H](c1ccccn1)C1CC1)c1ccc2[nH]nc(-c3ccc(N4C5CCC4COC5)cc3)c2c1 | 21 nM | 1200 nM | – | 1500 ng/mL | 2 nM | 130 nM | > 60 min | > 60 min | 75% | 1400 nM | AUC(0-inf) [9]: 890 ng·h/mL; GI50 ([11]; Homo sapiens, OVCAR-3, 120 h): 150 nM; clearance [12]: 71 mL/min/kg; AUC(0-inf) [13]: 240 ng·h/mL; half-life [14]: 24 min; AUC(0-inf) [15]: 2100 ng·h/mL
O=C(N[C@H](c1ccccn1)C1CCCC1)c1ccc2[nH]nc(-c3ccc(N4C5CCC4COC5)cc3)c2c1 | – | 1400 nM | – | – | – | – | – | – | 39% | 930 nM | –
O=C(N[C@H](c1ncccn1)C1CCCC1)c1ccc2[nH]nc(-c3ccc(N4[C@H]5CC[C@H]4CC(O)C5)cc3)c2c1 (some centres undefined) | 1 nM | 620 nM | – | 750 ng/mL | 1.1 nM | 14 nM | > 60 min | > 60 min | 21% | – | AUC(0-inf) [9]: 140 ng·h/mL; GI50 ([11]; Homo sapiens, OVCAR-3, 120 h): 20 nM; clearance [12]: 125 mL/min/kg; AUC(0-inf) [13]: 130 ng·h/mL; half-life [14]: 43.8 min; AUC(0-inf) [15]: 970 ng·h/mL
O=C(N[C@H](CC1CC1)c1ccccn1)c1ccc2[nH]nc(-c3ccc(N4[C@H]5CC[C@H]4CC(O)C5)cc3)c2c1 (some centres undefined) | 16 nM | 1200 nM | – | 1200 ng/mL | 1.5 nM | 27 nM | > 60 min | > 60 min | 19% | 1300 nM | AUC(0-inf) [9]: 270 ng·h/mL; Ratio IC50 (Homo sapiens): > 100; clearance [12]: 57 mL/min/kg; AUC(0-inf) [13]: 290 ng·h/mL; half-life [14]: 22.8 min; AUC(0-inf) [15]: 1900 ng·h/mL
NS(=O)(=O)c1cccc(-c2n[nH]c3ccc(NC(=O)C(c4ccsc4)N4CCCC4)cc23)c1 (racemic) | 39 nM | – | 25 ng·h/mL | 7 ng/mL | – | 87 nM | – | – | – | – | –
O=C(NC(c1ccccc1)C1CC1)c1ccc2[nH]nc(-c3ccc(N4CCOCC4)cc3)c2c1 (racemic) | 86 nM | 190 nM | 13500 ng·h/mL | 3900 ng/mL | 17 nM | 330 nM | – | – | – | – | –
CN1CCN(c2ccc(-c3n[nH]c4ccc(NC(=O)C(c5ccsc5)N5CCCC5)cc34)cc2)CC1 (racemic) | 57 nM | – | 590 ng·h/mL | 180 ng/mL | 7.4 nM | 250 nM | – | – | – | – | –
O=C(Nc1ccc2[nH]nc(-c3ccc(N4CCOCC4)cc3)c2c1)C(c1ccsc1)N1CCCC1 (racemic) | 27 nM | – | 7900 ng·h/mL | 3500 ng/mL | 11 nM | 160 nM | – | – | – | – | –
CN1CCC(Oc2ccc(-c3n[nH]c4ccc(NC(=O)C(c5ccsc5)C5CCCC5)cc34)cc2)CC1 (racemic) | 59 nM | – | – | – | 8 nM | 190 nM | 15 min | 29 min | – | – | IC50 (Aurora kinase A): 2300 nM
CN1CCC(Oc2ccc(-c3n[nH]c4ccc(C(=O)NC(c5ccsc5)C5CCCC5)cc34)cc2)CC1 (racemic) | 17 nM | – | – | – | 2.7 nM | 90 nM | 24 min | 21 min | – | – | IC50 (Aurora kinase A): 2000 nM; IC50 [8]: 2900 nM
O=CN1[C@@H]2CC[C@H]1C[C@@H](Oc1ccc(-c3n[nH]c4ccc(C(=O)NC(c5ccsc5)C5CCC5)cc34)cc1)C2 (mixture of isomers) | 41 nM | 1200 nM | 30 ng·h/mL | 33 ng/mL | 2.5 nM | 110 nM | – | – | – | – | –
CC(C)CC(NC(=O)c1ccc2[nH]nc(-c3ccc(O[C@H]4C[C@H]5CC[C@@H](C4)N5C=O)cc3)c2c1)c1ccccn1 (mixture of isomers) | 64 nM | 300 nM | 660 ng·h/mL | 280 ng/mL | 3 nM | 150 nM | – | – | – | 410 nM | –
O=C(N[C@H](c1ccccn1)C1CCCC1)c1ccc2[nH]nc(-c3ccc(N4[C@H]5CC[C@H]4CC(O)C5)cc3)c2c1 (stereo in doubt; 76) | – | > 6300 nM | – | 1500 ng/mL | 4.3 nM | – | – | > 60 min | 13% | 820 nM | GI50 [1]: 8 nM; t1/2 (Liver microsome): > 60 min; AUC(0-inf) [9]: 130 ng·h/mL; GI50 [11]: 50 nM; GI50 (MDA-MB-468): 20 nM; clearance [12]: 91 mL/min/kg; AUC(0-inf) [13]: 190 ng·h/mL; half-life [14]: 46.8 min; AUC(0-inf) [15]: 2600 ng·h/mL

Reference: ChEMBL document CHEMBL3421533, “The Discovery of Orally Bioavailable Tyrosine Threonine Kinase (TTK) Inhibitors: 3-(4-(heterocyclyl)phenyl)-1H-indazole-5-carboxamides as Anticancer Agents” (J Med Chem, 2015)
